Experimental data as given in ChEMBL document CHEMBL4145680, “Tau-Centric Multitarget Approach for Alzheimer's Disease: Development of First-in-Class Dual Glycogen Synthase Kinase 3β and Tau-Aggregation Inhibitors” (J Med Chem, 2018).
The source made the active and inactive calls.

Key:
[1] = molecular target: Microtubule-associated protein tau (Homo sapiens) (UniProt P10636); assay: Inhibition of heparin-induced full-length 2N4R tau self aggregation (unknown origin) assessed as reduction in formed aggregates level at 10 uM by ThT fluorescence assay based RT-QuIC analysis
How it was run: (§1)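 Full-length 2N4R tau 20 µM with heparin 0.02 mg/mL, 0.5 mM DTT and 10 µM ThT in PBS, ±10 µM compound; 1% DMSO control. Cycled 1 min shaking at 600 rpm and 1 min rest at 42 °C. ThT read every 2 min (ex 450, em 480 nm).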

[2] = molecular target: T1, Glycogen synthase kinase-3 beta (Homo sapiens, UniProt P49841); assay: Inhibition of okadaic acid-induced GSK-3beta-mediated tau hyperphosphorylation in human SH-SY5Y cells assessed as increase in cell viability pre-incubated for 1 hr before okadaic acid stimulation for 24 hrs by MTT assay; format: cell-based
How it was run: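 SH-SY5Y cells grown in DMEM with 10% FBS, seeded at 60000 per well and used 48 h later. Compound given 1 h before 30nM okadaic acid, then 24 h incubation. Viability by MTT, 0.5mg/mL for at least 4 h, formazan dissolved in DMSO, absorbance at 595 nm. Expressed relative to control (=100); n=6 from three independent experiments.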
Target sequence in this assay (P49841 whole entry, looked up): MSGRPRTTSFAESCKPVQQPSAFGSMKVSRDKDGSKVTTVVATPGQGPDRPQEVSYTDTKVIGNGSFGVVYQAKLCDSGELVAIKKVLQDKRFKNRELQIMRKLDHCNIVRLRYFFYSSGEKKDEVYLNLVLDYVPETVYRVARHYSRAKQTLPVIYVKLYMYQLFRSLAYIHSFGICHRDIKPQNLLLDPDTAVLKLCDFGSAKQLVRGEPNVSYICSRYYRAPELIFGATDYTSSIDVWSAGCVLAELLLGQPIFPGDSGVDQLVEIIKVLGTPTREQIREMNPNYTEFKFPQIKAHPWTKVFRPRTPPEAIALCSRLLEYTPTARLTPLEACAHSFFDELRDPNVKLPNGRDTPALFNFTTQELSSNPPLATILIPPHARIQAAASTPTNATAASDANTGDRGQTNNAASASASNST

[3] = molecular target: Microtubule-associated protein tau (Homo sapiens) (UniProt P10636); assay: Inhibition of heparin-induced full-length 2N4R tau self aggregation (unknown origin) assessed as induction of delay in aggregation at 10 uM by ThT fluorescence assay based RT-QuIC analysis; how it was run: as §1
[4] = Inhibition of AcPHF6 peptide aggregation in pH 7.4 phosphate buffer at 20 uM by CD Spectroscopy
[5] = molecular target: T1, Glycogen synthase kinase-3 beta; assay: Competitive inhibition of GSK3beta (unknown origin) at 10 uM using fixed level of GS-2 peptide substrate and varying ATP levels incubated for 30 mins by kinase-Glo luminescent assay
How it was run: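 Human recombinant GSK-3β, 20 ng per reaction, in HEPES pH 7.5 buffer with EDTA, EGTA and Mg acetate. GS-2 prephosphorylated peptide held at 25 µM; ATP varied from 1 to 50 µM along with inhibitor level. 30 min at 30 °C, then Kinase-Glo luminescence read after 10 min. Lineweaver–Burk double-reciprocal analysis; means of two experiments, each run in triplicate.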
Target sequence in this assay (P49841 whole entry, looked up): as above

[6] = Inhibition of tau K18 fragment peptide aggregation assessed as induction of delay in […] self aggregation at 1 to 10 uM measured every 15 mins by ThT fluorescence assay based RT-QuIC analysis
How it was run: (§2)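 Tau K18 21 µM with heparin 0.015 mg/mL, 0.1 mM DTT and 10 µM ThT in PBS, with compound at 1, 5 or 10 µM or 1% DMSO; triplicate. Cycled 1 min shaking at 300 rpm and 14 min rest at 37 °C. ThT read every 15 min (ex 450, em 480 nm). Inhibition from mean plateau fluorescence.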

[7] = Inhibition of tau K18 fragment peptide aggregation assessed as reduction in […] self aggregation at 1 to 10 uM measured every 15 mins by ThT fluorescence assay based RT-QuIC analysis; how it was run: as §2
[8] = molecular target: Casein kinase I isoform delta (Homo sapiens) (UniProt P48730); assay: Inhibition of human recombinant CK1delta at 10 uM incubated for 60 mins by Kinase-Glo assay
How it was run: (§3)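 Human recombinant CK1δ or CK1ε, 16 ng, in 50 mM HEPES pH 7.5 with 10 mM MgCl2, 1 mM EGTA and Brij-35. Substrate 0.1% casein with 4 µM ATP; compound diluted to 10 µM before addition, DMSO ≤1%. Incubated 60 min at 30 °C, then Kinase-Glo luminescence read. Inhibition relative to no-inhibitor activity; mean of two experiments.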

[9] = system: Cerebellar granule neurone; assay: Neurotoxicity in rat primary cerebellar granule neurons assessed as reduction in cell viability at 5 to 25 uM incubated for 24 hrs by MTT assay; format: toxicity
How it was run: (§4)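 Cerebellar granule neurons from 7-day-old rat pups, plated on poly-L-lysine at 3 × 10^5 cells/well in BME with FBS and 25 mM KCl. Cytosine arabinoside 10 µM added at 16 h. At 7 days in vitro, switched to serum-free BME with 25 mM KCl and treated 24 h at 0, 5, 25 or 50 µM. MTT 0.1 mg/mL for 20 min at 37 °C, A570. Mean ± SE of ≥3 experiments in triplicate, as % of control.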

[10] = system: Cerebellar granule neurone; assay: Neurotoxicity in rat primary cerebellar granule neurons assessed as reduction in cell viability at 50 uM incubated for 24 hrs by MTT assay; format: toxicity; how it was run: as §4
[11] = molecular target: Casein kinase I isoform epsilon (Homo sapiens) (UniProt P49674); assay: Inhibition of human recombinant CK1epsilon at 10 uM incubated for 60 mins by Kinase-Glo assay; how it was run: as §3
[12] = molecular target: T1, Glycogen synthase kinase-3 beta; assay: Inhibition of GSK3beta (unknown origin) at 10 uM using GS-2 peptide substrate incubated for 30 mins by kinase-Glo luminescent assay
How it was run: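 Human recombinant GSK-3β, 20 ng, in 50 mM HEPES pH 7.5 with 1 mM EDTA, 1 mM EGTA and Mg acetate. Substrate prephosphorylated GS-2 peptide 25 µM with 1 µM ATP; DMSO ≤1%. Incubated 30 min at 30 °C, then Kinase-Glo luminescence read after 10 min. Activity scaled between no-inhibitor and full-inhibition reference controls.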
Target sequence in this assay (P49841 whole entry, looked up): as above

[13] = Inhibition of AcPHF6 peptide aggregation in pH 7.4 phosphate buffer at 10 uM by atomic force microscopy
How it was run: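 AcPHF6 500 µM in water diluted to 50 µM in 50 mM phosphate pH 7.4, ±10 µM compound, no ThT. Incubated 80 min at 25 °C with 10 s shaking at 400 rpm each minute. Ultrafiltered (30 kDa cut-off), buffer exchanged to water, and the retained high-MW fraction adsorbed on mica. Imaged by PeakForce tapping-mode AFM.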

[14] = molecular target: T1, Glycogen synthase kinase-3 beta; assay: Reversible inhibition of GSK3beta (unknown origin) pre-incubated for 30 mins followed by 100 fold dilution into buffer containing ULight-GS (Ser641/pSer657) peptide substrate and cofactors by TR-FRET assay based jump-dilution assay
Target sequence in this assay (P49841 whole entry, looked up): as above

[15] = molecular target: T1, Glycogen synthase kinase-3 beta; assay: Inhibition of GSK3beta (unknown origin) at 10 uM
How it was run: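 Human recombinant GSK-3β (20 ng) with 25 µM GS-2 prephosphorylated peptide and 1 µM ATP in 50 mM HEPES pH 7.5, 1 mM EDTA, 1 mM EGTA, Mg acetate. DMSO at most 1%. 30 min at 30 °C; reaction stopped with Kinase-Glo, luminescence read after 10 min. Activity scaled between no inhibitor and full inhibition by a reference inhibitor.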
Target sequence in this assay (P49841 whole entry, looked up): as above

[16] = molecular target: T1, Glycogen synthase kinase-3 beta; assay: Inhibition of GSK3beta (unknown origin) using GS-2 peptide substrate incubated for 30 mins by kinase-Glo luminescent assay
How it was run: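 Human recombinant GSK-3β, 20 ng, in 50 mM HEPES pH 7.5 with 1 mM EDTA, 1 mM EGTA and Mg acetate. Incubated 30 min at 30 °C, then Kinase-Glo luminescence read after 10 min. Activity scaled between no-inhibitor and full-inhibition reference controls.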
Target sequence in this assay (P49841 whole entry): as the sequence (P49841 whole entry, looked up) above

[17] = Hepatotoxicity in human HepG2 cells assessed as reduction in cell viability at 5 to 50 uM incubated for 24 hrs by MTT assay; format: toxicity, cell-based; conditions: hepg2, 24 h
How it was run: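 HepG2 cells grown in DMEM with 10% FBS at 37 °C, 5% CO2, seeded at 0.5 × 10^5 cells/well and left 24 h. Exposed in serum-free DMEM for 24 h (concentrations listed as 0, 10, 25, 50 µM; elsewhere 0, 5, 25, 50 µM). MTT 0.1 mg/mL for 10 min at 37 °C in the dark. Formazan dissolved in Tris/Triton X-100, A570. Mean ± SE of ≥3 experiments in triplicate; reported as % of control.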

[18] = molecular target: CDC7/DBF4 (Cell division cycle 7-related protein kinase/Activator of S phase kinase) (Homo sapiens) (UniProt Q9UBU7+O00311); assay: Inhibition of CDC7/Dbf4 (unknown origin) at 10 uM incubated for 60 mins by Kinase-Glo assay; format: protein-complex assay; conditions: in the assay text read “ADP-Glo assay” for “Kinase-Glo assay”
How it was run: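 CDC7/DBF4 enzyme, 25 ng/well, with 10 µM ATP (final) and PDKtide substrate. Incubated 60 min at room temperature. ADP-Glo reagent added for 40 min, then detection reagent for 30 min, and luminescence read. Inhibition calculated relative to the no-inhibitor maximum.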

[19] = molecular target: T1, Glycogen synthase kinase-3 beta; assay: Inhibition of GSK3beta (unknown origin) pre-incubated for 30 mins followed by ULight-GS (Ser641/pSer657) peptide substrate addition and measured after 1 hr by TR-FRET assay
Target sequence in this assay (P49841 whole entry): as the sequence (P49841 whole entry, looked up) above

[20] = Permeability in pH 7.4 PBS incubated for 2.5 hrs by PAMPA-BBB assay; format: ADME; conditions: read-out: permeability
How it was run: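 PAMPA-BBB: donor filter coated with porcine brain lipid in dodecane (20 mg/mL). Compounds in PBS pH 7.4/EtOH 70:30, acceptor filled with the same. Sandwich incubated 2.5 h at 25 °C, then donor and acceptor concentrations measured by UV at 3–5 wavelengths, 3 wells, two runs. Ten reference drugs included for validation.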

Chain of Microtubule-associated protein tau (Homo sapiens) (P10636 whole entry): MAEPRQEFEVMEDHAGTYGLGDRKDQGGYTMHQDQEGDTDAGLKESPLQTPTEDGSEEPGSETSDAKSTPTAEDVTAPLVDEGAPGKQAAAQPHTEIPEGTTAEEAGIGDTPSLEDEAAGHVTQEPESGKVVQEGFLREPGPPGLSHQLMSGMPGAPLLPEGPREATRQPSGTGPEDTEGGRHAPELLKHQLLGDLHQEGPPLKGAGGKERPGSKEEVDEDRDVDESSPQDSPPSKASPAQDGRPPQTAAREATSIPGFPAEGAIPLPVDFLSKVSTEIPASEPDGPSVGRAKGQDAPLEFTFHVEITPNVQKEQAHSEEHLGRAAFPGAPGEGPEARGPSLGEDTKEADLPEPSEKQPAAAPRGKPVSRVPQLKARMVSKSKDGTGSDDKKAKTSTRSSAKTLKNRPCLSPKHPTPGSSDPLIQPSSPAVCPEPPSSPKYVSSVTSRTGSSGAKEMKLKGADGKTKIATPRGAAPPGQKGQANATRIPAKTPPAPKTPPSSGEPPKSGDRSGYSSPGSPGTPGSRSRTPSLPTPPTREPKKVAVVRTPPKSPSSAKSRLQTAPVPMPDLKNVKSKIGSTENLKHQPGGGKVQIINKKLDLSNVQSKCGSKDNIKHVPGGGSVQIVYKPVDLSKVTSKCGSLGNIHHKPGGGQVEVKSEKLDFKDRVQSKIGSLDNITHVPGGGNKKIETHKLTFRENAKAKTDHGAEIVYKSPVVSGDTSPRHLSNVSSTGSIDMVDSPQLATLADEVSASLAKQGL
Chain of Casein kinase I isoform epsilon (Homo sapiens) (P49674 whole entry, looked up, canonical isoform): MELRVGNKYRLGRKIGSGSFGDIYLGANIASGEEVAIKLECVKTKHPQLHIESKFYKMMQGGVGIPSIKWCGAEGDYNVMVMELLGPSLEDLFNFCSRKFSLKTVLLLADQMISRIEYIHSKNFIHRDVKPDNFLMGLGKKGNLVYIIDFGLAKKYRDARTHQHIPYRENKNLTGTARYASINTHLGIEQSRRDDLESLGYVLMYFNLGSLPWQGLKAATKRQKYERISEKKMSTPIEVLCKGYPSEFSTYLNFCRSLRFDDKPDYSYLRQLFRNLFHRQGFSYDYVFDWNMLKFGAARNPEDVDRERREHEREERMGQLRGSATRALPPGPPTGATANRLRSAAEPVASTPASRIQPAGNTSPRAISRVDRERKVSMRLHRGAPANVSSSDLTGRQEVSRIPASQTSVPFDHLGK
Chain of CDC7/DBF4 (Cell division cycle 7-related protein kinase/Activator of S phase kinase) (Homo sapiens) (O00311 whole entry, looked up): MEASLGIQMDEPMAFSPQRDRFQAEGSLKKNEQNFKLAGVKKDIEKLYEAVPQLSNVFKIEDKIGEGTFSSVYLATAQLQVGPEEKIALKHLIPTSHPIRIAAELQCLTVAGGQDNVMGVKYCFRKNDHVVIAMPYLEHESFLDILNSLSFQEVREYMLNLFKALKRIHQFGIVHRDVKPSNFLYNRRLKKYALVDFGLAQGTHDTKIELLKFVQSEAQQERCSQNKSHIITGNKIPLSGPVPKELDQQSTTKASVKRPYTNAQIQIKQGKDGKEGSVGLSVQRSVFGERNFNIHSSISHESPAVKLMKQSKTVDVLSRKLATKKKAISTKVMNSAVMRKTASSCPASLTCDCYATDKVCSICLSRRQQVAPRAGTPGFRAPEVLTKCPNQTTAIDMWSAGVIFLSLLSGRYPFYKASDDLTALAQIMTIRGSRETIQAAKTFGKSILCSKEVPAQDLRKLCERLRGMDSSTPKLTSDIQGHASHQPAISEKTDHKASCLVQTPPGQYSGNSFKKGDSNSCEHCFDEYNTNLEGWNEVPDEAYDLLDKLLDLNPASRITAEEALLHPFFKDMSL
Chain of CDC7/DBF4 (Cell division cycle 7-related protein kinase/Activator of S phase kinase) (Homo sapiens) (Q9UBU7 whole entry, looked up): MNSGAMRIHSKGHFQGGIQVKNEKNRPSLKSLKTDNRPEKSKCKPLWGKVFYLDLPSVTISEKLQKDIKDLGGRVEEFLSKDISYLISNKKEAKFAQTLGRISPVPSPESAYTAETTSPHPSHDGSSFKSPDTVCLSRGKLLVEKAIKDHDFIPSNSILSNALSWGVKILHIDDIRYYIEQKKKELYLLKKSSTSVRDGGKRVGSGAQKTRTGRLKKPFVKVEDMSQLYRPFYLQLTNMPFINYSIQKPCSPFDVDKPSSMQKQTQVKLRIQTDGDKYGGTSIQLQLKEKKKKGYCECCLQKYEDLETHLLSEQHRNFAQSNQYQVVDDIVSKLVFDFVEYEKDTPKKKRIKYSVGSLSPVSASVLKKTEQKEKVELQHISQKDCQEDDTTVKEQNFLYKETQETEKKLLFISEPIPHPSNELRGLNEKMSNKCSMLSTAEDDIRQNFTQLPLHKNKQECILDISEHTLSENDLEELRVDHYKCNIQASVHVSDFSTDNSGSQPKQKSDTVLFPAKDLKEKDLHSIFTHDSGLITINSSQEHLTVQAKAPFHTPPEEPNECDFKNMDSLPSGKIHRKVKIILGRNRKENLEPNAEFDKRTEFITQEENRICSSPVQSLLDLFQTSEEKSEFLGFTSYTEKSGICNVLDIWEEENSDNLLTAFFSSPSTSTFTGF
Chain of Casein kinase I isoform delta (Homo sapiens) (P48730 whole entry, looked up, canonical isoform): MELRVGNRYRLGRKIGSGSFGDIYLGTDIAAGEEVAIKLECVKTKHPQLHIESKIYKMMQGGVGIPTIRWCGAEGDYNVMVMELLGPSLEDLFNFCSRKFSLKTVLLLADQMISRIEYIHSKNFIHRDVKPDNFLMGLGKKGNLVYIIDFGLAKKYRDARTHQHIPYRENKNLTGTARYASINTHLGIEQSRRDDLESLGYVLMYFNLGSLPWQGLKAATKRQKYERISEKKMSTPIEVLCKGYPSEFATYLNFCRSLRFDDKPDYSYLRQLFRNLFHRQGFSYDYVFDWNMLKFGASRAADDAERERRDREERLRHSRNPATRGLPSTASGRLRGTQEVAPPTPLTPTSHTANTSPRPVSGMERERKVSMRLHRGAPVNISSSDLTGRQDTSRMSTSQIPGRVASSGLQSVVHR

inhibition [1]: 30%
inhibition [3]: inactive
inhibition [4]: Active
inhibition [5]: Active
inhibition [6]: Active
inhibition [7]: 35%
inhibition [8]: inactive
inhibition [11]: inactive
inhibition [12]: > 50%
inhibition [13]: Active
inhibition [14]: Active
inhibition [15]: 100%
IC50 [16]: 0.89 µM
inhibition [18]: inactive
IC50 [19]: 5.5 µM
Papp at 2.5 h [20]: > 3.07 ×10⁻⁶ cm/s
SMILES: COc1ccc2c(c1)c(/C=C1\SC(=O)NC1=O)cn2C
inhibition [2]: Active
Activity [9]: Non-Toxic
Activity [10]: Toxic
Activity [17]: Non-Toxic
